# Measured values taken from ChEMBL document CHEMBL1938298, “Synthesis and characterization of [¹²⁵I]2-iodo N-[(S)-{(S)-1-methylpiperidin-2-yl}(phenyl)methyl]3-trifluoromethyl-benzamide as novel imaging probe for glycine transporter 1” (Bioorg Med Chem, 2011).
# The source made the active and inactive calls. No cut-off for these calls is given here.
# Tests used:
# [1] = target: T1, Sodium- and chloride-dependent glycine transporter 1 (Rattus norvegicus) (UniProt P28572); assay: Binding affinity to GlyT1 in rat brain corpus callosum at 0.03 to 0.04 nM preincubated for 20 mins in binding buffer before compound addition measured after 30 mins by autoradiography in presence of 0.01 mM NMDA receptor glycine site antagonist L-701,324 relative to control; format: tissue-based; settings: tested as the 125I-labelled form
# T1 sequence (whole entry): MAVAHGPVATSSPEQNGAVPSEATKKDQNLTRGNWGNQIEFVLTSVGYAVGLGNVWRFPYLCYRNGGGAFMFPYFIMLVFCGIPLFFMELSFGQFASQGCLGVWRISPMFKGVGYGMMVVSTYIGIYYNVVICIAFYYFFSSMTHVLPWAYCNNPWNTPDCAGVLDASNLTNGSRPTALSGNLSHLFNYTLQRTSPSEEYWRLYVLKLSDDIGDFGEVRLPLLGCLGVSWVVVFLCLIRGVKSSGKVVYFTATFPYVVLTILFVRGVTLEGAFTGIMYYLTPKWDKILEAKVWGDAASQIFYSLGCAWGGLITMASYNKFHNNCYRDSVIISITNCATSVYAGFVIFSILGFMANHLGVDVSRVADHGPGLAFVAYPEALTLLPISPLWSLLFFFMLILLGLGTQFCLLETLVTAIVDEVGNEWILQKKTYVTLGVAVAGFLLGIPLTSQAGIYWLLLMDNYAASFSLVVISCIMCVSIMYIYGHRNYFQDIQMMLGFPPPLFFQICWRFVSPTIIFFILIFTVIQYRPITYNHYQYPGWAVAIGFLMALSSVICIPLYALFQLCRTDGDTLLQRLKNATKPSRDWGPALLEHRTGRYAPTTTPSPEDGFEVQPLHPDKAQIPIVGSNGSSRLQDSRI
# Method in brief: (§1)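 Rat brain sagittal sections (20 µm) preincubated 20 min at 25 °C in Tris-HCl buffer pH 7.5 (NaCl, KCl, MgCl2, CaCl2), then 30 min at 25 °C with [125I] tracer (100 kBq, 0.03–0.04 nM) plus competitor (10 µM; glycine 1 or 10 mM). Cold washes, imaging plate 3 days, ROI PSL minus background per mm². % control from ≥triplicate slices, three rats.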
# [2] = target: T1, Sodium- and chloride-dependent glycine transporter 1 (Rattus norvegicus); assay: Binding affinity to GlyT1 in rat brain thalamus at 0.03 to 0.04 nM preincubated for 20 mins in binding buffer before compound addition measured after 30 mins by autoradiography in presence of 0.01 mM NMDA receptor glycine site antagonist L-701,324 relative to control; format: tissue-based; settings: tested as the 125I-labelled form
# [3] = system: Mus musculus; assay: In vivo binding affinity to GlyT1 in ddY mouse brain cerebellum at 200 kBq, iv after 60 mins by autoradiography relative to control; format: functional, organism-based; settings: tested as the 125I-labelled form
# Method in brief: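 Ex vivo autoradiography in mice given 200 kBq [125I]tracer i.v. and killed at 60 min. Brains were removed, frozen on dry ice and cut into 20 µm sagittal cryosections, which were exposed to an imaging plate for 7 days. Regional signal was quantified as PSL/mm² (n = 5) and compared to control by Kruskal–Wallis with Dunn's post-test.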
# [4] = target: T1, Sodium- and chloride-dependent glycine transporter 1 (Rattus norvegicus); assay: Binding affinity to GlyT1 in rat brain midbrain at 0.03 to 0.04 nM preincubated for 20 mins in binding buffer before compound addition measured after 30 mins by autoradiography in presence of 0.01 mM GlyT2 inhibitor ORG25543 relative to control; format: tissue-based; settings: tested as the 125I-labelled form; method in brief: as §1
# [5] = system: Mus musculus; assay: In vivo binding affinity to GlyT1 in ddY mouse brain striatum at 33.3 kBq, iv after 60 mins in presence of SSR504734 2 mg/kg, iv administered 15 mins prior to compound administration relative to control; format: functional, organism-based; set-up: dose 2 mg/kg; settings: tested as the 125I-labelled form
# [6] = target: T1, Sodium- and chloride-dependent glycine transporter 1 (Rattus norvegicus); assay: Binding affinity to GlyT1 in rat brain medullary region at 0.03 to 0.04 nM preincubated for 20 mins in binding buffer before compound addition measured after 30 mins by autoradiography in presence of 0.01 mM GlyT1 inhibitor ALX5407 relative to control; format: tissue-based; settings: tested as the 125I-labelled form; method in brief: as §1
# [7] = system: Mus musculus; assay: In vivo binding affinity to GlyT1 in ddY mouse brain striatum at 33.3 kBq, iv after 30 mins in presence of nonradioactive compound 2 mg/kg, iv administered 15 mins prior to compound administration relative to control; format: functional, organism-based; set-up: dose 2 mg/kg; settings: tested as the 125I-labelled form
# [8] = target: T1, Sodium- and chloride-dependent glycine transporter 1 (Rattus norvegicus); assay: Binding affinity to GlyT1 in rat brain corpus callosum at 0.03 to 0.04 nM preincubated for 20 mins in binding buffer before compound addition measured after 30 mins by autoradiography relative to control; format: tissue-based; settings: tested as the 125I-labelled form
# Method in brief: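 Rat brain sagittal sections (20 µm), 20 min preincubation at 25 °C in Tris-HCl pH 7.5 binding buffer, then [125I] tracer (100 kBq, 0.03–0.04 nM) for 30 min at 25 °C. Nonspecific binding taken with 10 µM unlabeled ligand. Imaging-plate read-out as (PSL−BG)/mm². Mean ± SD, n = 4–5 from at least three rats; Mann–Whitney U-test.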
# [9] = system: Mus musculus; assay: In vivo binding affinity to GlyT1 in ddY mouse brain medullary region at 33.3 kBq, iv after 60 mins in presence of SSR504734 2 mg/kg, iv administered 15 mins prior to compound administration relative to control; format: functional, organism-based; set-up: dose 2 mg/kg; settings: Medulla of organ, tested as the 125I-labelled form
# [10] = system: Nucleic Acid; assay: Ratio of drug level in brain to blood in ddY mouse at 11.1 kBq, iv after 0.5 min by gamma counting; format: ADME, organism-based
# [11] = system: Spleen; assay: Drug uptake in ddY mouse spleen at 11.1 kBq, iv after 0.5 min by gamma counting; format: ADME, organism-based; settings: in vivo
# Method in brief: (§2)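 Male ddY mice (6 weeks, 30–35 g) were given about 11.1 kBq of [125I]tracer in 0.1 mL i.v. via the tail vein. At each time point the animals were killed and organs dissected, weighed and gamma-counted. Uptake is expressed as % injected dose per gram of tissue, mean ± SD, n = 5–6.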
# [12] = system: Brain; assay: Drug uptake in ddY mouse brain at 11.1 kBq, iv after 15 min by gamma counting; format: ADME, organism-based; settings: in vivo
# Method in brief: (§3)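 Male ddY mice (6 weeks, 30–35 g) received about 11.1 kBq [125I]tracer in 0.1 mL i.v. via tail vein. Killed at set times, organs dissected and weighed, radioactivity gamma counted. Reported as % injected dose/g tissue, mean ± SD, n = 5–6.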
# [13] = Metabolic stability in ddY mouse brain assessed as compound remaining at 185 kBq after 30 mins by radio-TLC; format: ADME, tissue-based; settings: read-out: Stability
# [14] = system: Heart; assay: Drug uptake in ddY mouse heart at 11.1 kBq, iv after 5 min by gamma counting; format: ADME, organism-based; settings: in vivo; method in brief: as §3
# [15] = system: Mus musculus; assay: In vivo binding affinity to GlyT1 in ddY mouse brain midbrain at 33.3 kBq, iv after 60 mins in presence of N-Me-SSR504734 2 mg/kg, iv administered 15 mins prior to compound administration relative to control; format: functional
# [16] = system: Kidney; assay: Drug uptake in ddY mouse kidney at 11.1 kBq, iv after 30 min by gamma counting; format: ADME, organism-based; settings: in vivo, 0.5 h; method in brief: as §2
# [17] = system: Mus musculus; assay: In vivo binding affinity to GlyT1 in ddY mouse brain thalamus at 33.3 kBq, iv after 30 mins in presence of N-Me-SSR504734 2 mg/kg, iv administered 15 mins prior to compound administration relative to control; format: functional
# [18] = system: Nucleic Acid; assay: Ratio of drug level in brain to blood in ddY mouse at 11.1 kBq, iv after 30 min by gamma counting; format: ADME, organism-based; settings: 0.5 h
SMILES,Activity [1] [%],Activity [2] [%],Activity [3],Activity [4] [%],Activity [5],Activity [6] [%],Activity [7],Activity [8],Activity [9],Ratio [10],Drug uptake [11] [% ID/g],Drug uptake [12] [% ID/g],remaining at 0.5 h [13] [%],Drug uptake [14] [% ID/g],Activity [15] [%],Drug uptake [16] [% ID/g],Activity [17] [%],Ratio [18]
CN1CCCC[C@H]1[C@@H](NC(=O)c1cccc(C(F)(F)F)c1I)c1ccccc1,92.5,87.1,Active,115,inactive,25.3,Active,Active,inactive,,,,,,,,,
CN1CCCC[C@H]1[C@@H](NC(=O)c1cccc(C(F)(F)F)c1[125I])c1ccccc1,,,,,,,,,,0.38,0.97,1.68,90,5.17,48,10.22,56,2.46
